Experimental findings from ChEMBL document CHEMBL4732030, “Aloe-emodin derived azoles as a new structural type of potential antibacterial agents: design, synthesis, and evaluation of the action on membrane, DNA, and MRSA DNA isomerase” (RSC Med Chem, 2021) are described below.

Values after ≈ are worked out from the molar mass of the structure shown. Active and inactive are the calls of the source. The calls are words filed in the database; no cut-off is given here.

Data set [1] deals with Cell membrane. Kind of data set: Disruption of membrane integrity in methicillin-reisitant Staphylococcus aureus assessed as increase in fluorescence intensity at 12 times MIC measured within 50 mins by PI-staining based fluorescence analysis. An outline of the steps:
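Overnight MRSA culture pelleted, washed and resuspended in 5 mM glucose/5 mM HEPES pH 7.4 (1:1). Compound at 12× MIC added to 2 mL suspension containing 10 µM propidium iodide. Fluorescence followed at ex 535/em 617 nm. Water-treated suspension served as control.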

Data set [2] deals with Staphylococcus aureus. Kind of data set: Potency index, ratio of norfloxacin MIC to compound MIC for antibacterial activity against methicillin resistant staphylococcus aureus incubated for 24 hrs by microbroth dilution method. Format: functional. Background: In broth dilution the organism is exposed to a series of concentrations in liquid medium.
For data set [3], the system named is Calf thymus DNA. Kind of data set: Binding affinity to calf thymus DNA assessed as DNA intercalation by neutral red dye based UV-visible spectroscopic method. Format: nucleic-acid assay. Particulars: Bos taurus. In a few lines:
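Neutral red stock prepared in doubly distilled water and kept cool and dark. DNA stock concentration was set by A260 (ε260 = 6600 L·mol−1·cm−1, per phosphate), with A260/A280 >1.8. All solutions were in Tris-HCl pH 7.4. UV spectra were taken at room temperature in 1.0 cm quartz cells.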

A short description of data set [4]: Cytotoxicity against human HepG2 cells assessed as cell viability at 12 uM after 72 hrs by CCK8 assay. Format: cell-based. The conditions noted are these: read-out: Activity. On the technique in general: Tetrazolium assays rely on reduction of a dye to a coloured formazan, in cell work by metabolically active cells.
In data set [5] the test system is Klebsiella pneumoniae. The data set is described as follows: Antibacterial activity against Klebsiella pneumoniae assessed as inhibition of bacterial growth after 24 hrs by microbroth dilution method. In kind it is functional. An outline of the steps:
(§1)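 Bacterial inoculum set to 1×10^5 CFU with sterile saline. Test agents and reference drugs, from DMSO stocks, diluted in Mueller-Hinton broth to 512, 256, 128, 64, 32, 16, 8, 4, 2, 1 and 0.5 µg/mL. Inoculated dilutions incubated 37 °C for 24 h.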

Data set [6] can be described thus: Cytotoxicity against human LO2 cells assessed as cell viability at 12.5 uM after 72 hrs by CCK8 assay. In kind it is cell-based, L02. The conditions noted are these: read-out: Activity. In a few lines:
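Normal human liver LO2 cells seeded at 3000/well and cultured 24 h. Compound added at 100 to 6.25 µM in PBS containing 1% DMSO, then incubated 72 h. CCK8 added for 2 h at 37 °C and absorbance read at 450 nm.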

Data set [7] deals with Cell membrane. Kind of data set: Disruption of membrane integrity in methicillin-reisitant Staphylococcus aureus assessed as increase in red fluorescence at 12 times MIC by PI-staining based fluorescence microscopy analysis. In a few lines: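 Overnight MRSA cultures treated at 12× MIC, with 0.1% Triton X-100 as positive control and untreated cells as negative control. Cells washed once in 1× PBS and stained with 4.5 mM propidium iodide for 15 min at 37 °C. Imaged by fluorescence microscopy, 10× objective, green-light excitation.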

For data set [8], the system named is Pseudomonas aeruginosa. The data set is described as follows: Antibacterial activity against Pseudomonas aeruginosa assessed as inhibition of bacterial growth after 24 hrs by microbroth dilution method. In kind it is functional. In a few lines:
as §1

Data set [9] has as its system Staphylococcus aureus. Kind of data set: Induction of ROS generation in methicillin-resistant Staphylococcus aureus after 6 hrs by DCFH-DA dye based fluorometric analysis. Format: functional, organism-based. In a few lines:
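MRSA cells at 10^6 CFU/mL were exposed to increasing concentrations of compound for 6 h at 37 °C, then washed with PBS. They were loaded with 10 μM DCFH-DA for 30 min in the dark at 37 °C. DCF fluorescence was read at ex 485/em 528 nm and expressed as fold increase over untreated control cells.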

In data set [10] the test system is Escherichia coli. The data set is described as follows: Antibacterial activity against Escherichia coli assessed as inhibition of bacterial growth after 24 hrs by microbroth dilution method. Format: functional. In a few lines:
as §1

The subject of data set [11] is Acinetobacter baumannii. The data set is described as follows: Antibacterial activity against Acinetobacter baumannii assessed as inhibition of bacterial growth after 24 hrs by microbroth dilution method. In kind it is functional. An outline of the steps:
as §1

Data set [12] has as its system Calf thymus DNA. Kind of data set: Binding affinity to calf thymus DNA assessed as DNA intercalation by measuring hypochromic shift by UV-visible absorption spectrophotometric method. Format: nucleic-acid assay. Particulars: Bos taurus. In a few lines: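 DNA held fixed while compound concentration was raised stepwise, in Tris-HCl buffer pH 7.4. UV-vis spectra recorded at room temperature in 1.0 cm quartz cells, monitoring the 260 nm DNA band. Binding constant came from a linear fit of A0/(A−A0) against 1/[compound]. DNA stock concentration was set by A260 (ε260 = 6600 L·mol−1·cm−1, per phosphate), with A260/A280 >1.8.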

The subject of data set [13] is Staphylococcus aureus. The data set is described as follows: Antibacterial activity against Staphylococcus aureus ATCC 25923 assessed as inhibition of bacterial growth after 24 hrs by microbroth dilution method. Format: functional. An outline of the steps: as §1
Data set [14] relates to Staphylococcus aureus. Kind of data set: Antibacterial activity against Staphylococcus aureus ATCC 29213 assessed as inhibition of bacterial growth after 24 hrs by microbroth dilution method. In kind it is functional. In a few lines:
(§2)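 Inoculum adjusted in sterile saline to 1×10^5 CFU. Compounds dissolved in DMSO as stock, then diluted in Mueller-Hinton broth as a two-fold series from 512 to 0.5 µg/mL (11 levels). Inoculated dilutions incubated at 37 °C for 24 h, and the MIC recorded.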

Data set [15] has as its system Staphylococcus aureus. The data set is described as follows: Antibacterial activity against methicillin resistant Staphylococcus aureus assessed as inhibition of bacterial growth after 24 hrs by microbroth dilution method. Format: functional. In a few lines: as §2
In data set [16] the test system is Enterococcus faecalis. The data set is described as follows: Antibacterial activity against Enterococcus faecalis assessed as inhibition of bacterial growth after 24 hrs by microbroth dilution method. In kind it is functional. An outline of the steps:
as §1

Data set [17] concerns Escherichia coli. Kind of data set: Antibacterial activity against Escherichia coli ATCC 25922 assessed as inhibition of bacterial growth after 24 hrs by microbroth dilution method. In kind it is functional. An outline of the steps: as §1
The subject of data set [18] is Pseudomonas aeruginosa. Kind of data set: Antibacterial activity against Pseudomonas aeruginosa ATCC 27853 assessed as inhibition of bacterial growth after 24 hrs by microbroth dilution method. In kind it is functional. An outline of the steps:
as §1

Data set [19] has as its system Staphylococcus aureus. Kind of data set: Antibacterial activity against Staphylococcus aureus assessed as inhibition of bacterial growth after 24 hrs by microbroth dilution method. In kind it is functional. An outline of the steps: as §1

Usually MIC stands for the lowest concentration that inhibits growth of the organism. Consider `O=C1c2cccc(O)c2C(=O)c2c(O)cc(Cn3cnnn3)cc21`, for which the outcome in [1], in [3], in data set [7] and in [12] was Active. The Ratio in data set [2] came to 4. The viability at 72 h, 12 µM in [4] is more than 50%. In addition, the minimum inhibitory concentration (MIC) in data set [5] was 32 µg/mL (≈ 99.3 µM); in data set [8] it was 64 µg/mL (≈ 199 µM); in data set [10], 128 µg/mL (≈ 397 µM); in data set [11], 16 µg/mL (≈ 49.6 µM); in [13], 64 µg/mL (≈ 199 µM); in data set [14] it was 1 µg/mL (≈ 3.1 µM). Further, the MIC in data set [15] turned out to be 2 µg/mL (≈ 6.21 µM); in data set [16], 4 µg/mL (≈ 12.4 µM); in [17], 64 µg/mL (≈ 199 µM); in [18], 16 µg/mL (≈ 49.6 µM); in data set [19], 16 µg/mL (≈ 49.6 µM). Moreover, in data set [6], the viability at 72 h, 12.5 µM was more than 60%. Besides, the result in data set [9] was inactive.
